Data reported in ChEMBL document CHEMBL5370586 (J Nat Prod, 2023).
Activity calls are given as the source filed them. The calls are words filed in the database; no cut-off is given here.

Key:
[1] = tested on: DU-145; assay: Induction of cell cycle arrest in human DU-145 cells assessed as arrest in G2/M phase by measuring reduction in CDK7 protein expression at IC50 concentration incubated for 48 hrs by Western blotting analysis; type: functional, cell-based
How it was run: (§1)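 DU145 or PC-3 cells seeded at 5 × 10^4 per well and given CBD for 48 h. Lysed in ice-cold RIPA with protease/phosphatase inhibitor; 40 μg protein per lane, SDS-PAGE, PVDF transfer, milk block. Primary antibodies overnight at 4 °C, then HRP secondary 1 h at room temperature, chemiluminescence. Densitometry normalised to loading control, then to vehicle; at least three experiments.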

[2] = biological target: T1, Serine/threonine-protein kinase AKT (Homo sapiens) (UniProt P31751+Q9Y243+P31749); assay: Inhibition of AKT phosphorylation in human PC-3 cells at IC50 concentration incubated for 48 hrs by Western blot analysis; type: cell-based
T1 sequence (P31749 whole entry, looked up): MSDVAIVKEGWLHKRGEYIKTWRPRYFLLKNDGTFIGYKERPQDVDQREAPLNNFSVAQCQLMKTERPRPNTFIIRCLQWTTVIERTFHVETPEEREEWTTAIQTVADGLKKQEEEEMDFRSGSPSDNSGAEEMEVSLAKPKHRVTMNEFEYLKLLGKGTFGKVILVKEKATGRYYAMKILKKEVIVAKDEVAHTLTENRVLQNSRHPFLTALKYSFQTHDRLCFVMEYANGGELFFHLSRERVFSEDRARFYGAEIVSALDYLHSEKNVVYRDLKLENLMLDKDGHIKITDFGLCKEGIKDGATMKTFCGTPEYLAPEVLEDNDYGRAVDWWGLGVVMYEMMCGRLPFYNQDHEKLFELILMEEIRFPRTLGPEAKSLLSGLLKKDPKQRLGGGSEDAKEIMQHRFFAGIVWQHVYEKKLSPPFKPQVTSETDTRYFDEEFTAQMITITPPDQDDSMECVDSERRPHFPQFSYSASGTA
T1 sequence (P31751 whole entry, looked up): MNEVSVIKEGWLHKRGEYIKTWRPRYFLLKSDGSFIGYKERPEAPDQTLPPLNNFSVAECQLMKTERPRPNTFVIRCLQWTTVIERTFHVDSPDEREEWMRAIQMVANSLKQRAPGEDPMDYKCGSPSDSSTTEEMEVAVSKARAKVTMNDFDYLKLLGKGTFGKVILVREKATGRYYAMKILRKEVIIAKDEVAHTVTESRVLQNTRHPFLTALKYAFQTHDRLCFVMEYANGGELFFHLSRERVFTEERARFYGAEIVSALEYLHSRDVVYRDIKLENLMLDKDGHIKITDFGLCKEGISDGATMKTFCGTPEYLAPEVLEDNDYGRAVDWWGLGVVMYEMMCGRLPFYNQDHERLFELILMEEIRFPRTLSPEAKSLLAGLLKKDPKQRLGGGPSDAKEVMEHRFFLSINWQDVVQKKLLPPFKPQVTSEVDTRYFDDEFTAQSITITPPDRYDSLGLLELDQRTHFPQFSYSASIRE
T1 sequence (Q9Y243 whole entry, looked up): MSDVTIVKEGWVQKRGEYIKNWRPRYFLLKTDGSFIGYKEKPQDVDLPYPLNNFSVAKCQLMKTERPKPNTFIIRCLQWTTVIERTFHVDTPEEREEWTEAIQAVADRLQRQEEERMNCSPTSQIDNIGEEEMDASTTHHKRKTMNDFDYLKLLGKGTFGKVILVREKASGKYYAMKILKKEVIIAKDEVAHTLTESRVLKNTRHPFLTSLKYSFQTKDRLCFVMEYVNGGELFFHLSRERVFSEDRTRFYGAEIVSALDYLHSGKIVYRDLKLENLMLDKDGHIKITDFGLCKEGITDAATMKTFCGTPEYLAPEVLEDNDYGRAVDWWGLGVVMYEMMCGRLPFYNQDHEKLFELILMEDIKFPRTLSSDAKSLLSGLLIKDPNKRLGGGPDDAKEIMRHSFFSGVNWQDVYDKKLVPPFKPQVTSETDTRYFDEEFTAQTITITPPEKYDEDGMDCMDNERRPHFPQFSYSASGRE
How it was run: (§2)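 Cells seeded at 5 × 10^4 per well and treated 48 h with an IC50 dose of CBD in DU145 or PC-3. Lysed in ice-cold RIPA with protease/phosphatase inhibitor. 40 μg protein per lane on SDS-PAGE, then PVDF. Probed overnight at 4 °C for phospho-AKT and total AKT, HRP detection. Densitometry normalised to loading control, then to vehicle. Mean ± SD, ≥3 experiments, t-test.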

[3] = tested on: DU-145; assay: Antiproliferative activity against human DU-145 cells assessed as reduction in cell viability incubated for 72 hrs in presence of 10% FBS by MTT assay; type: functional, cell-based; settings: DU-145, 72 h
How it was run: (§3)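 Cells left to adhere 24 h, then exposed to CBD (0–100 μM) for 72 h in medium with 10% FBS. MTT incubation 3 h at 37 °C, DMSO solubilisation, A570. Viability relative to vehicle; IC50 from nonlinear regression; at least three independent experiments.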

[4] = tested on: PC-3; assay: Induction of cell cycle arrest in human PC-3 cells assessed as arrest in G2/M phase by measuring reduction in CDK7 protein expression at IC50 concentration incubated for 48 hrs by Western blotting analysis; type: functional, cell-based; how it was run: as §1
[5] = tested on: PWR-1E; assay: Induction of apoptosis in human PWR-1E cells assessed as early apoptotic cells at 1 to 10 uM incubated for 72 hrs […] and propidium iodide staining based high content imaging fluorescence microscopic analysis; type: toxicity, cell-based; settings: dose 1-10 µM
How it was run: (§4)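 PWR-1E cells seeded at 2 × 10^3 per well and given CBD at 1, 2 or 10 μM without serum for 72 h. Stained with Hoechst 33342, YO-PRO-1 and PI, then imaged by high-content microscopy. Scored for confluency and for healthy, early and late apoptotic fractions; at least three independent experiments.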

[6] = tested on: PWR-1E; assay: Induction of apoptosis in human PWR-1E cells assessed as late apoptotic cells at 1 to 10 uM incubated for 72 hrs by YO-PRO and propidium iodide staining based high content imaging fluorescence microscopic analysis; type: toxicity, cell-based; settings: dose 1-10 µM; how it was run: as §4
[7] = Cytotoxicity against human PWR-1E cells assessed as cell viability incubated for 72 hrs in serum deprivation condition by MTT assay; type: toxicity, cell-based
How it was run: (§5)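 Cells seeded at 1 × 10^3 (DU145, PC-3), 6 × 10^3 (LNCaP), 2 × 10^3 (PWR-1E) or 4.5 × 10^3 (RWPE-1) per well and left to adhere 24 h. CBD (0–100 μM) then given for 72 h in serum-free medium. MTT added for 3 h at 37 °C, formazan dissolved in DMSO, absorbance read at 570 nm. Viability is % of vehicle; IC50 by nonlinear regression; at least three independent experiments.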

[8] = biological target: T1, Serine/threonine-protein kinase AKT (Homo sapiens); assay: Inhibition of AKT phosphorylation in human DU-145 cells at IC50 concentration incubated for 48 hrs by Western blot analysis relative to control; type: cell-based; how it was run: as §2
[9] = tested on: DU-145; assay: Induction of cell cycle arrest in human DU-145 cells assessed as arrest in G1/S phase by measuring reduction in CDK2 protein expression at IC50 concentration incubated for 48 hrs by Western blotting analysis; type: functional, cell-based; how it was run: as §1
[10] = tested on: DU-145; assay: Induction of cell cycle arrest in human DU-145 cells assessed as arrest in G1/S phase by measuring reduction in cyclin D3 protein expression at IC50 concentration incubated for 48 hrs by Western blotting analysis relative to control; type: functional; set-up: scale not given: the % may be the effect or the level left; how it was run: as §1
[11] = tested on: PC-3; assay: Anti-invasive activity against human PC-3 cells assessed as reduction in MMP-3 protein secretion incubated for 48 hrs by ELISA analysis; type: functional, cell-based
[12] = tested on: DU-145; assay: Antiproliferative activity against human DU-145 cells assessed as reduction in cell count at IC50 concentration incubated for 48 hrs by flow cytometry analysis; type: functional, cell-based
How it was run: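 Six-well seeding at 4 × 10^4 (DU145) or 3 × 10^4 (PC-3) cells per well; CBD for 48 h. Supernatant and trypsinised adherent cells pooled and resuspended in ice-cold PBS. Cells counted by flow cytometry with forward/side scatter gating; at least three independent experiments.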

[13] = tested on: PC-3; assay: Anti-invasive activity against human PC-3 cells assessed as reduction in MMP-1 protein secretion incubated for 48 hrs by ELISA analysis; type: functional, cell-based
[14] = tested on: PC-3; assay: Antiproliferative activity against human PC-3 cells assessed as reduction in cell viability incubated for 72 hrs in presence of capsazepine by MTT assay; type: functional, cell-based
How it was run: (§6)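 DU145 or PC-3 cells pretreated 1 h with SR141716 (CB1 antagonist), SR144528 (CB2 antagonist), capsazepine (TRPV1 antagonist) or LPI (GPR55 agonist), then given CBD for 72 h. MTT read-out as % of vehicle. Compared with CBD alone by t-test; at least three independent experiments.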

[15] = tested on: PC-3; assay: Antiproliferative activity against human PC-3 cells assessed as reduction in cell viability incubated for 72 hrs in presence of 10% FBS by MTT assay; type: functional, cell-based; settings: PC-3, 72 h; how it was run: as §3
[16] = tested on: PWR-1E; assay: Induction of cell death in human PWR-1E cells assessed as reduction in nucleus circularity at 1 to 10 uM incubated for 72 hrs by Hoechst 33342 staining based high-content fluorescence microscopy; type: toxicity; settings: dose 1-10 µM
[17] = tested on: DU-145; assay: Induction of cell death in human DU-145 cells assessed as reduction in cell nucleus circularity at 1 to 10 uM measured after 72 hrs by Hoechst 33342 staining based high content imaging fluorescence microscopic analysis; type: functional; settings: dose 1-10 µM
How it was run: (§7)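 DU145 or PC-3 cells seeded at 2 × 10^3 per well and given CBD at 1, 5 or 10 μM with serum for 72 h; staurosporine as positive control. Stained 30 min with Hoechst 33342 (1:5000), YO-PRO-1 (1:1000) and PI (1:1000). High-content imaging with a 63× water objective. Hoechst gave confluency, nucleus area and circularity; YO-PRO/PI gave healthy, early and late apoptotic fractions.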

[18] = tested on: PC-3; assay: Antiproliferative activity against human PC-3 cells assessed as reduction in cell colonies incubated for 48 hrs detached and reseeded without compound and measured after 7 days by glutaraldehyde/crystal violet staining based clonogenic assay relative to control; type: functional; set-up: scale not given: the % may be the effect or the level left
How it was run: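 PC-3 cells left to adhere 24 h, then treated 48 h. Detached and reseeded at 500 cells per well without drug, then grown 7 days at 37 °C, 5% CO2, with medium changed every 2–3 days. Colonies fixed and stained with glutaraldehyde/crystal violet and counted.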

[19] = tested on: PC-3; assay: Induction of cell death in human PC-3 cells assessed as reduction in cell nucleus area at 1 to 10 uM measured after 72 hrs by Hoechst 33342 staining based high content imaging fluorescence microscopic analysis; type: functional; settings: dose 1-10 µM; how it was run: as §7
[20] = tested on: PC-3; assay: Antiproliferative activity against human PC-3 cells assessed as reduction in cell viability incubated for 72 hrs in presence of LPI by MTT assay; type: functional, cell-based; how it was run: as §6
[21] = tested on: DU-145; assay: Antiproliferative activity against human DU-145 cells assessed as reduction in cell viability incubated for 72 hrs in presence of SR144528 by MTT assay; type: functional, cell-based; how it was run: as §6
[22] = tested on: DU-145; assay: Induction of apoptosis in human DU-145 cells assessed as early apoptotic cells at 1 to 10 uM incubated for 72 hrs by YO-PRO and propidium iodide staining based high content imaging fluorescence microscopic analysis; type: functional, cell-based; settings: dose 1-10 µM; how it was run: as §7
[23] = tested on: LNCaP; assay: Antiproliferative activity against human LNCap cells assessed as reduction in cell viability incubated for 72 hrs in presence of 10% FBS by MTT assay; type: functional, cell-based; how it was run: as §3
[24] = tested on: PC-3; assay: Induction of apoptosis in human PC-3 cells assessed as late apoptotic cells at 1 to 10 uM incubated for 72 hrs by YO-PRO and propidium iodide staining based high content imaging fluorescence microscopic analysis; type: functional, cell-based; settings: dose 1-10 µM; how it was run: as §7
[25] = tested on: DU-145; assay: Antiproliferative activity against human DU-145 cells assessed as reduction in cell viability incubated for 72 hrs in serum deprivation condition by MTT assay; type: functional, cell-based; settings: DU-145, 72 h; how it was run: as §5
[26] = tested on: PC-3; assay: Induction of cell cycle arrest in human PC-3 cells assessed as arrest in G1/S phase by measuring reduction in CDK2 protein expression at IC50 concentration incubated for 48 hrs by Western blotting analysis; type: functional, cell-based; how it was run: as §1
[27] = tested on: PC-3; assay: Induction of apoptosis in human PC-3 cells assessed as reduction in fraction of healthy cells at 1 to 10 uM incubated for 72 hrs by YO-PRO and propidium iodide staining based high content imaging fluorescence microscopic analysis; type: functional, cell-based; settings: dose 1-10 µM; how it was run: as §7
[28] = tested on: DU-145; assay: Antiproliferative activity against human DU-145 cells assessed as reduction in cell viability incubated for 72 hrs in presence of capsazepine by MTT assay; type: functional, cell-based; how it was run: as §6

With C=C(C)[C@@H]1CCC(C)=C[C@H]1c1c(O)cc(CCCCC)cc1O [CANNABIDIOL] the Activity [1] was “inactive”, the inhibition [2] was “inactive” and the IC50 [3] was 12.3 µM. The Activity [4] was “inactive”, the Activity [5] was “Toxic” and the Activity [6] was “Toxic”. The IC50 at 72 h [7] was 0.9 µM, the inhibition [8] was 40% and the Activity [9] was “Active”. For the same molecule, the Activity [10] was about 20%, the Activity [11] was “inactive” and the Activity [12] was “Active”. The Activity [13] was “inactive”, the Activity [14] was “Active” and the IC50 [15] was 10.5 µM. For the same molecule, the Activity [16] was “Toxic”, the Activity [17] was “inactive” and the Activity [18] was about 25%. For the same molecule, the Activity [19] was “inactive”, the Activity [20] was “Active” and the Activity [21] was “Active”. For the same molecule, the Activity [22] was “inactive”, the IC50 [23] was 18 µM and the Activity [24] was “inactive”. For the same molecule, the IC50 [25] was 1.5 µM, the Activity [26] was “Active” and the Activity [27] was “inactive”. For the same molecule, the Activity [28] was “Active”.
